Reference: ChEMBL document CHEMBL3421605, “Structure-activity relationship studies of SEN12333 analogues: determination of the optimal requirements for binding affinities at α7 nAChRs through incorporation of known structural motifs” (Eur J Med Chem, 2015)

Biological target: Neuronal acetylcholine receptor; alpha3/beta4 (Rattus norvegicus, UniProt P04757+P12392)
Assay: Displacement of [3H]epibatidine from rat alpha3beta4 nAChR transfected in HEK293 cells by liquid scintillation counting
Assay type: cell-based
Conditions: not given
Procedure, shortened: (§1)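 Stably transfected HEK293 cells scraped at >80% confluence into 50 mM Tris·HCl pH 7.4 at 4 °C and spun at 10,000 g. Pellet homogenised and spun at 36,000 g for 10 min at 4 °C, then resuspended. Competition against racemic [3H]epibatidine at ~500 pM (α3β4, α4β2) or ~2 nM (α7). Nonspecific binding with 300 µM nicotine. GF/C filters pretreated with 0.5% PEI. Ki derived.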

Sequence of Neuronal acetylcholine receptor; alpha3/beta4 (P04757 whole entry): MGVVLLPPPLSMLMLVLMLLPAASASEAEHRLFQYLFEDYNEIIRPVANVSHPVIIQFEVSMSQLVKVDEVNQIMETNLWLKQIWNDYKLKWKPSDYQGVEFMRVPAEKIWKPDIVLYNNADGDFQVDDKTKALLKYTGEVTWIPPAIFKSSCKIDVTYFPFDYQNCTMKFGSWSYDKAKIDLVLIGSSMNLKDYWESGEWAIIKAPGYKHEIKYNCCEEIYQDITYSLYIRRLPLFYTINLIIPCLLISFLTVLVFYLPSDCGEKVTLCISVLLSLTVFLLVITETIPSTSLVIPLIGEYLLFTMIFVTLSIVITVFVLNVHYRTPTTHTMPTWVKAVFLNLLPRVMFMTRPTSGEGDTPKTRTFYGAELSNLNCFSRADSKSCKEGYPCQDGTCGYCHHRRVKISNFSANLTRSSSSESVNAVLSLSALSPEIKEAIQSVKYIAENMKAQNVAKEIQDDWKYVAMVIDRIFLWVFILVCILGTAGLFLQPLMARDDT
Sequence of Neuronal acetylcholine receptor; alpha3/beta4 (P12392 whole entry): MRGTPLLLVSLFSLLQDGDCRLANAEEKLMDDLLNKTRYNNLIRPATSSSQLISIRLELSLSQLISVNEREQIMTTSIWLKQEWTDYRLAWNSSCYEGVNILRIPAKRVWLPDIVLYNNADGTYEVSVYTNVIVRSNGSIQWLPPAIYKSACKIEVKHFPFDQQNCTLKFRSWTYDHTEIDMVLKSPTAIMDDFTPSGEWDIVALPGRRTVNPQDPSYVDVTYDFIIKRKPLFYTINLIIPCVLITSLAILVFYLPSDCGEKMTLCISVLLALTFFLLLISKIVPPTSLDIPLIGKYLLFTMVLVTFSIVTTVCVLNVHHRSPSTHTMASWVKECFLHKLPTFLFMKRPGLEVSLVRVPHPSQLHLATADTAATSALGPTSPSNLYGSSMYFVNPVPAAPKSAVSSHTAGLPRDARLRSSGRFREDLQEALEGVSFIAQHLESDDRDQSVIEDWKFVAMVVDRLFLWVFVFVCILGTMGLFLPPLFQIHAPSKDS

Point of comparison: CN1CCN(CCCCC(=O)Nc2ccc(-c3ccccc3)cc2)CC1, Ki 88.1 µM. Against it:
- c1ccc(-c2ccc(N3CCCCC3)cc2)cc1 — not separable, > 10 µM
- O=C(CCCCN1CCCCC1)Nc1ccc(-c2cccnc2)cc1 — not separable, > 10 µM
- c1ccc(-c2ccc(N3CCCCC3)nn2)cc1 — not separable, > 10 µM
- CN1CCN(c2ccc(-c3ccccc3)nn2)CC1 — not separable, > 10 µM
- CN1C[C@@H]2C[C@H]1CN2CCCCC(=O)Nc1ccc(-c2ccccc2)cc1 — not separable, > 10 µM
- CN1CCN(c2ccc(-c3ccccc3)cc2)CC1 — not separable, > 10 µM
- O=C(CCCCN1CCCCC1)Nc1cc(-c2ccccc2)[nH]n1 — not separable, > 10 µM
- c1ccc(-c2ccc(N3CCOCC3)nn2)cc1 — higher, > 1000 µM
- O=C(CCCCN1CC2(COC2)C1)Nc1ccc(-c2cccnc2)cc1 — not separable, > 50 µM
- c1cncc(-c2ccc(N3CCOCC3)cc2)c1 — not separable, > 10 µM
- c1cncc(-c2ccc(N3CCCCC3)cc2)c1 — not separable, > 10 µM
- CN1CCN(CCCCC(=O)Nc2ccc(-c3cccnc3)cc2)CC1 — 3.6-fold higher, 313 µM
- c1ccc(-c2ccc(N3CCOCC3)cc2)cc1 — not separable, > 10 µM
- O=C(CCCCN1CC2(COC2)C1)Nc1ccc(-c2ccccc2)cc1 — not separable, > 50 µM
- O=C(CCCCN1CCOCC1)Nc1ccc(-c2ccccn2)cc1 — not separable, > 10 µM
- O=C(CCCCN1CCOCC1)Nc1ccc(-c2cccnc2F)cc1 — not separable, > 10 µM
- O=C(CCCCN1CCCCC1)Nc1ccc(-c2ccccc2)cc1 — 34-fold lower, 2.6 µM

Biological target: T1, Neuronal acetylcholine receptor subunit alpha-7 (Rattus norvegicus, UniProt Q05941)
T1 sequence (Q05941 whole entry): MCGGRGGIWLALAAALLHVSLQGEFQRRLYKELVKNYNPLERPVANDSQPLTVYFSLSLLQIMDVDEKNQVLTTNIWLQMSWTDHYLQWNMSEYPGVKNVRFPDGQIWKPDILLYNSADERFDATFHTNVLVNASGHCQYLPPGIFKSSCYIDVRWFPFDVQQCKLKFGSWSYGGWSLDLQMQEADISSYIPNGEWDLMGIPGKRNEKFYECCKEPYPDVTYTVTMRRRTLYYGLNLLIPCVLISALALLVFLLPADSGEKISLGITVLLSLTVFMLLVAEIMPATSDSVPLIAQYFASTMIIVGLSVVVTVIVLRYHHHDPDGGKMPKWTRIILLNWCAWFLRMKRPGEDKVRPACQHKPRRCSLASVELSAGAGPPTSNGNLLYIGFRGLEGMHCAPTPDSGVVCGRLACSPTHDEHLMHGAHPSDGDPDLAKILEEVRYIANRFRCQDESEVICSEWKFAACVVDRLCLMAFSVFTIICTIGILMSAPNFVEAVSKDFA
Assay: Displacement of [3H]epibatidine from rat alpha7 nAChR transfected in HEK293 cells by liquid scintillation counting
Assay type: cell-based
Conditions: not given
Procedure, shortened: as §1

Point of comparison: CN1CCN(c2ccc(-c3ccccc3)nn2)CC1, Ki 4.07 µM. Against it:
- c1ccc(-c2ccc(N3CCCCC3)cc2)cc1 — higher, > 10 µM
- O=C(CCCCN1CCCCC1)Nc1ccc(-c2cccnc2)cc1 — 18-fold lower, 0.22 µM
- c1ccc(-c2ccc(N3CCCCC3)nn2)cc1 — higher, > 10 µM
- CN1C[C@@H]2C[C@H]1CN2CCCCC(=O)Nc1ccc(-c2ccccc2)cc1 — within 1.5-fold, 3.2 µM
- CN1CCN(c2ccc(-c3ccccc3)cc2)CC1 — 1.9-fold higher, 7.7 µM
- O=C(CCCCN1CCCCC1)Nc1cc(-c2ccccc2)[nH]n1 — 6.2-fold lower, 0.66 µM
- c1ccc(-c2ccc(N3CCOCC3)nn2)cc1 — higher, > 10 µM
- O=C(CCCCN1CC2(COC2)C1)Nc1ccc(-c2cccnc2)cc1 — higher, > 10 µM
- c1cncc(-c2ccc(N3CCOCC3)cc2)c1 — higher, > 10 µM
- c1cncc(-c2ccc(N3CCCCC3)cc2)c1 — higher, > 10 µM
- CN1CCN(CCCCC(=O)Nc2ccc(-c3cccnc3)cc2)CC1 — 2.3-fold higher, 9.33 µM
- c1ccc(-c2ccc(N3CCOCC3)cc2)cc1 — higher, > 10 µM
- O=C(CCCCN1CC2(COC2)C1)Nc1ccc(-c2ccccc2)cc1 — higher, > 10 µM
- O=C(CCCCN1CCOCC1)Nc1ccc(-c2ccccn2)cc1 — 12-fold lower, 0.33 µM
- O=C(CCCCN1CCOCC1)Nc1ccc(-c2cccnc2F)cc1 — 48-fold lower, 0.085 µM
- O=C(CCCCN1CCCCC1)Nc1ccc(-c2ccccc2)cc1 — 21-fold lower, 0.19 µM
- CN1CCN(CCCCC(=O)Nc2ccc(-c3ccccc3)cc2)CC1 — 2.5-fold lower, 1.62 µM

Biological target: Neuronal acetylcholine receptor subunit alpha-7 (Rattus norvegicus) (UniProt Q05941)
Sequence (Q05941 whole entry): as above
Assay: Agonist activity at rat alpha7 nAChR expressed in GH4C1 cells by patch-clamp electrophysiology assay relative to acetylcholine
Assay type: cell-based
Conditions: GH4-C1

Compound O=C(CCCCN1CCOCC1)Nc1ccc(-c2cccnc2F)cc1 has an Emax of 136%.

Biological target: T1, Neuronal acetylcholine receptor subunit alpha-7
Assay: Agonist activity at rat alpha7 nAChR expressed in GH4C1 cells by patch-clamp electrophysiology assay
Assay type: cell-based, GH4-C1
Conditions: not given

O=C(CCCCN1CCOCC1)Nc1ccc(-c2cccnc2F)cc1 showed an EC50 of 27.3 µM.

Biological target: T1, Neuronal acetylcholine receptor subunit alpha-7
Assay: Agonist activity at rat alpha7 nAChR expressed in GH4C1 cells by fluorescent calcium assay
Assay type: cell-based, GH4-C1
Conditions: not given
Procedure, shortened: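 GH4C1 cells stably expressing rat α7 loaded with Fluo4 Direct dye. Baseline fluorescence read, then compound added, and peak/base ratios taken; >1.00 taken as agonism. Tested at 0.03, 0.1, 0.3, 1, 3 and 10 µM (one compound at 0.001–0.3 µM), n = 3. EC50 from dose–response curves.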

O=C(CCCCN1CCOCC1)Nc1ccc(-c2cccnc2F)cc1 showed an EC50 of 0.145 µM.

Biological target: Neuronal acetylcholine receptor; alpha4/beta2 (Rattus norvegicus, UniProt P09483+P12390)
Sequence (P09483 whole entry): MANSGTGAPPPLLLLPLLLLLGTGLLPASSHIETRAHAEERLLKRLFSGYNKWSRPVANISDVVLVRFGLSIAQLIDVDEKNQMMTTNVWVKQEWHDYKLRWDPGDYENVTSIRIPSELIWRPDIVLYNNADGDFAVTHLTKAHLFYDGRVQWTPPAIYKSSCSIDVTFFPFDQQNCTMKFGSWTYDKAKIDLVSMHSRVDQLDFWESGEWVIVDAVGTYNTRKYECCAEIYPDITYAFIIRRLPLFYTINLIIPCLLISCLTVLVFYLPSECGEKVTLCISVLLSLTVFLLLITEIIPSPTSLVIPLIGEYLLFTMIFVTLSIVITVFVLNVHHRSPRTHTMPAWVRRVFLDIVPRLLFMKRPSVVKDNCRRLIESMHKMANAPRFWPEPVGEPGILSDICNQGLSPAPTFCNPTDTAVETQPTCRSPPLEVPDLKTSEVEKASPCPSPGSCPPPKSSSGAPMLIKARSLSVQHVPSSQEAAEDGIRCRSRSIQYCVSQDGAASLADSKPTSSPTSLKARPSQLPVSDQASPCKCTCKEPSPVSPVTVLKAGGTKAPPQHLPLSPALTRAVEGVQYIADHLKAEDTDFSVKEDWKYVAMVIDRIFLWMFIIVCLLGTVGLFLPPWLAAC
Sequence (P12390 whole entry): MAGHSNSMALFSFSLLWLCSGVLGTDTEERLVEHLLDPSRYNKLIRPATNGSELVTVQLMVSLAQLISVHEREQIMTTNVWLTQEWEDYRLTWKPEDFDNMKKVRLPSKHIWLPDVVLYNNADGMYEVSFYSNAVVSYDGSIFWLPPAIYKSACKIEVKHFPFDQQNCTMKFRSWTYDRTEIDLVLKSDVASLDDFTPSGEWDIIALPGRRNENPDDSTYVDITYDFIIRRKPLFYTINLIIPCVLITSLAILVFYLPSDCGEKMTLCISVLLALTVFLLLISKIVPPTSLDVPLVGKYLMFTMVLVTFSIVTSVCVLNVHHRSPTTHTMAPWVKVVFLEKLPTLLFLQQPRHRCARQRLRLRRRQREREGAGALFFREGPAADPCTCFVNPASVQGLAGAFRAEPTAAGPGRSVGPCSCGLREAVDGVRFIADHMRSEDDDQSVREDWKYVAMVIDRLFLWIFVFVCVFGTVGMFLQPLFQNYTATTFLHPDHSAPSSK
Assay: Displacement of [3H]epibatidine from rat alpha4beta2 nAChR transfected in HEK293 cells by liquid scintillation counting
Assay type: cell-based
Conditions: not given
Procedure, shortened: as §1

Point of comparison: CN1CCN(c2ccc(-c3ccccc3)nn2)CC1, Ki 0.417 µM. Against it:
- c1ccc(-c2ccc(N3CCCCC3)cc2)cc1 — higher, > 10 µM
- O=C(CCCCN1CCCCC1)Nc1ccc(-c2cccnc2)cc1 — higher, > 10 µM
- c1ccc(-c2ccc(N3CCCCC3)nn2)cc1 — higher, > 10 µM
- CN1C[C@@H]2C[C@H]1CN2CCCCC(=O)Nc1ccc(-c2ccccc2)cc1 — higher, > 10 µM
- CN1CCN(c2ccc(-c3ccccc3)cc2)CC1 — higher, > 10 µM
- O=C(CCCCN1CCCCC1)Nc1cc(-c2ccccc2)[nH]n1 — higher, > 50 µM
- c1ccc(-c2ccc(N3CCOCC3)nn2)cc1 — higher, > 100 µM
- O=C(CCCCN1CC2(COC2)C1)Nc1ccc(-c2cccnc2)cc1 — higher, > 10 µM
- c1cncc(-c2ccc(N3CCCCC3)cc2)c1 — higher, > 10 µM
- c1ccc(-c2ccc(N3CCOCC3)cc2)cc1 — higher, > 10 µM
- O=C(CCCCN1CC2(COC2)C1)Nc1ccc(-c2ccccc2)cc1 — higher, > 10 µM
- O=C(CCCCN1CCOCC1)Nc1ccc(-c2ccccn2)cc1 — higher, > 10 µM
- O=C(CCCCN1CCOCC1)Nc1ccc(-c2cccnc2F)cc1 — higher, > 10 µM
- O=C(CCCCN1CCCCC1)Nc1ccc(-c2ccccc2)cc1 — higher, > 10 µM
